These results are taken from ChEMBL document CHEMBL1150357, “Synthesis and preliminary evaluation of some substituted coumarins as anticonvulsant agents” (Bioorg Med Chem, 2008).

Data set [1] relates to Mus musculus. Description: Anticonvulsant activity against strychnine-induced seizures in Albino mouse assessed as survival time at 100 mg/kg, po administered 1 hr before strychnine challenge. It is filed as functional.
Data set [2] concerns Mus musculus. The data set is described as follows: Anticonvulsant activity in Albino mouse assessed as protection against pentylenetetrazole-induced seizures at 100 mg/kg, ip administered 1 hr before pentylenetetrazole challenge. Format: functional. The following applies: route intraperitoneal. The procedure, abridged: (§1)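 Male albino mice (25–30 g), housed in groups of 10 and acclimated ≥2 days with free food and water. Test agent suspended in water with 2% Tween 80 and given ip. PTZ 112 mg/kg ip injected 1 h later. Mice without generalized convulsions scored as protected, expressed as % protection. PD50 by log-linear regression of dose-response across 50, 100, 200 mg/kg.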

Data set [3] relates to Mus musculus. Description: Anticonvulsant activity in Albino mouse assessed as protection against pentylenetetrazole-induced seizures at 50 mg/kg, ip administered 1 hr before pentylenetetrazole challenge. The note with it: route intraperitoneal. It is filed as functional. The procedure, abridged: as §1
A short description of data set [4]: Dissociation constant, pKa of the compound. It is filed as physicochemical. The procedure, abridged:
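Spectrophotometric pKa. Spectra of ionized and unionized forms recorded in 0.1 M HCl and 0.1 M NaOH with DMF. Absorbance read at the wavelength of maximal difference in phosphate buffer (Na2HPO4/KH2PO4, 0.15 M) with DMF at pH 7.6, 7.4, 7 and 6.8. pKa = pH + log[(Ai−A)/(A−Au)], averaged with SD.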

In data set [5] the test system is Mus musculus. The data set is described as follows: Anticonvulsant activity in Albino mouse assessed as protection against pentylenetetrazole-induced seizures at 200 mg/kg, ip administered 1 hr before pentylenetetrazole challenge. Format: functional. The following applies: route intraperitoneal. In a few lines:
as §1

Data set [6] relates to Mus musculus. Description: Anticonvulsant activity in ip dosed Albino mouse assessed as protection against pentylenetetrazole-induced seizures administered 1 hr before pentylenetetrazole challenge. The following applies: read-out: PD50. It is filed as functional. The procedure, abridged: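 PTZ model in male albino mice (25–30 g), 10 per group. Test agents suspended in water with 2% Tween 80 and given ip at graded doses (50, 100, 200 mg/kg). Pentylenetetrazole 112 mg/kg ip given 1 h later. Absence of generalized convulsions scored as protection. PD50 obtained by log-linear regression of dose–response curves.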

The test system of data set [7] is Mus musculus. The data set is described as follows: Toxicity against Albino mouse assessed as mortality at 3200 mg/kg after 24 hrs. The note with it: in vivo. On the set-up: dose 3200 mg/kg. Format: organism-based. In a few lines: (§2)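 Male albino mice (25–30 g), groups of 8. Single injected doses at equal log intervals (400, 800, 1600, 3200 mg/kg), bracketed by preliminary no-kill and LD100 doses. Deaths counted at 24 h. LD50 calculated by the Spearman–Karber method.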

For data set [8], the system named is Mus musculus. Description: Toxicity against Albino mouse assessed as mortality at 400 mg/kg after 24 hrs. It is filed as organism-based. The following applies: in vivo. On the set-up: dose 400 mg/kg. The procedure, abridged: as §2
Data set [9] can be described thus: Toxicity against Albino mouse assessed as mortality after 24 hrs. It is filed as organism-based. The note with it: in vivo. In a few lines: as §2
The test system of data set [10] is Mus musculus. Description: Anticonvulsant activity in Albino mouse assessed as protection against pentylenetetrazole-induced seizures at 10 mg/kg, ip administered 1 hr before pentylenetetrazole challenge. Format: functional. The note with it: route intraperitoneal. The procedure, abridged: (§3)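 Male albino mice (25–30 g), housed 10 per group and acclimated for at least 2 days. Dosed ip, suspended in water with 2% Tween 80. Pentylenetetrazole 112 mg/kg ip given 1 h later. Mice without generalized convulsions counted as protected; reported as % protection.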

Data set [11] relates to Mus musculus. The data set is described as follows: Anticonvulsant activity in Albino mouse assessed as protection against pentylenetetrazole-induced seizures at 30 mg/kg, ip administered 1 hr before pentylenetetrazole challenge. It is filed as functional. The note with it: route intraperitoneal. The procedure, abridged:
as §3

The subject of data set [12] is Mus musculus. The data set is described as follows: Anticonvulsant activity in Albino mouse assessed as protection against pentylenetetrazole-induced seizures at 20 mg/kg, ip administered 1 hr before pentylenetetrazole challenge. It is filed as functional. The following applies: route intraperitoneal. The procedure, abridged:
as §3

As for `CCNc1nc2ccc3oc(=O)ccc3c2s1`, the Survival in data set [1] was determined as 6.26 min.
With `CCOC(=O)c1s/c(=N/c2ccc3oc(=O)ccc3c2)n(C2CCCCC2)c1C`, in data set [1], the Survival was determined as 3.14 min. For the same molecule, in data set [2], the Activity was 60%.
As to `CNc1nc2ccc3oc(=O)ccc3c2s1`, the Activity in data set [2] was determined as 0%.
`CCN1C(=O)/C(=C/c2ccc(Cl)cc2)S/C1=N/c1ccc2oc(=O)ccc2c1`: the Survival in data set [1] was determined as 5.18 min.
A word on the pKa: it is the negative logarithm of the acid dissociation constant. A high value points to a group that holds its proton tightly. As for `CCn1c(-c2ccc(OC)cc2)cs/c1=N/c1ccc2oc(=O)ccc2c1`, the Activity in data set [3] turned out to be 20%; in [5], 60%; in data set [2] it was 60%. The molecule also had a pKa in data set [4] of 7.63. For the same molecule, the Survival in [1] was found to be 7.55 min. The ED50 in [6] turned out to be 138 mg/kg.
Take `CCNC(=S)Nc1ccc2oc(=O)ccc2c1`: the Activity in data set [3] was determined as 20%; in data set [5], 70%; in [2], 60%. In [4], this molecule gave a pKa of 5.62. For the same molecule, in [1], the Survival was found to be 3.92 min. Moreover, the ED50 in data set [6] is 125 mg/kg.
For the molecule `O=c1ccc2cc(NC(=S)NC3CCCCC3)ccc2o1`, the Survival in data set [1] is given as 5.02 min. In addition, in [2], the Activity came out at 30%.
Take `O=c1ccc2cc(NC(=S)Nc3ccc(Cl)cc3)ccc2o1`: in data set [1], the Survival is listed as 5.33 min. Further, the Activity in data set [2] turned out to be 20%.
For `O=C1CS/C(=N/c2nc3ccc4oc(=O)ccc4c3s2)N1`, in [1], the Survival came out at 5.44 min. Further, the Activity in data set [2] is given as 40%.
As to `CCOC(=O)c1s/c(=N/c2ccc3oc(=O)ccc3c2)n(C)c1C`, the Activity in data set [2] is 0%.
The term LD50 denotes the dose at which mortality reaches 50%. On to `CCOC(=O)c1s/c(=N/c2ccc3oc(=O)ccc3c2)n(CC)c1C`, for which the Activity is on record as 30% in [3]; “Toxic” in data set [7]; 90% in data set [5]; “Non-toxic” in data set [8]; 80% in data set [2]. Also, the pKa in data set [4] came out at 7.44. In data set [1], the Survival turned out to be 5 min. For the same molecule, the ED50 in data set [6] is 95 mg/kg. Further, in data set [9], the LD50 at 24 h was 1450 mg/kg.
Turning to `COc1ccc(-c2cs/c(=N/c3ccc4oc(=O)ccc4c3)n2-c2ccc(Cl)cc2)cc1`, the Activity in data set [2] came to 30%.
`O=C(CCl)Nc1nc2ccc3oc(=O)ccc3c2s1`: the Survival in data set [1] was found to be 4.4 min. In data set [2], the Activity stood at 0%.
Consider `CCN1C(=O)CS/C1=N/c1ccc2oc(=O)ccc2c1`, for which the Activity in data set [2] came to 30%.
Consider `CCN1C(=O)/C(=C/c2ccc([N+](=O)[O-])cc2)S/C1=N/c1ccc2oc(=O)ccc2c1`, for which the Survival in [1] came to 4.85 min. Moreover, the Activity in data set [2] worked out at 30%.
Consider `CCn1c(-c2ccc(Br)cc2)cs/c1=N/c1ccc2oc(=O)ccc2c1`, for which the Survival in [1] was 8.36 min. In addition, the Activity in data set [2] is recorded as 30%.
`CCCN1C(=O)CS/C1=N/c1ccc2oc(=O)ccc2c1`: in [1], the Survival was 5.4 min.
On to `COc1ccc(-c2cs/c(=N/c3ccc4oc(=O)ccc4c3)n2C2CCCCC2)cc1`, for which the Survival in data set [1] is listed as 4.5 min. Besides, in data set [2], the Activity is 20%.
Turning to `CCC1(c2ccccc2)C(=O)NC(=O)NC1=O` [PHENOBARBITAL], the Activity is 40% in data set [10], 90% in data set [11] and 70% in [12]. In [6], the ED50 amounted to 16 mg/kg.
In the case of `O=C1NC(=O)C(c2ccccc2)(c2ccccc2)N1` [PHENYTOIN], the Survival in [1] came to 13.8 min.
